Active and inactive are the calls of the source. No cut-off for these calls is given here.
Columns and labels:
[1] = tested on: Erythrocyte; test: Hemolytic activity against human red blood cells assessed as hemoglobin release at 64 uM measured after 1 hr by microplate reader analysis; format: ADME, cell-based
Summary of the method: (§1)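 Fresh heparinized human RBCs washed three times in 10 mM PBS pH 7.4 and resuspended to about 1% (v/v) (5.4 × 10^8 cells/mL). Mixed 1:1 with peptide in PBS for 1 h at 37 °C, then centrifuged. Supernatant hemoglobin read at A540. PBS set as 0% and 0.1% Triton X-100 as 100% hemolysis. MHC is the concentration causing 10% hemolysis.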

[2] = tested on: Erythrocyte; test: Hemolytic activity against human red blood cells assessed as concentration required to cause 10% hemoglobin release measured after 1 hr by microplate reader analysis; format: ADME, cell-based; summary of the method: as §1
[3] = tested on: Escherichia coli; test: Antibacterial activity against Escherichia coli O157:H7 CICC 21530 assessed as bacterial growth inhibition incubated for 18 to 24 hrs in presence of 4.5 mM KCl by microtiter broth dilution method (reference value: 0.85 to > 71.5 uM); format: functional; settings: time 18-24 hrs
[4] = Therapeutic index, ratio of MHC10 for human RBC to geometric mean of peptide MIC for Staphylococcus aureus ATCC 29213; format: toxicity; settings: human red blood cells (RBC), pooled result: one value given for 9 cell lines, strains, targets or settings, read-out: TI
Summary of the method: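 Therapeutic index = MHC (peptide concentration giving 10% hemolysis of human RBCs, 1 h, 37 °C, A540) divided by geometric mean of MICs from broth microdilution (10^5 CFU/mL in MHB, 37 °C, 18-24 h, OD492).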

[5] = tested on: RAW264.7; test: Cytotoxicity against mouse RAW264.7 cells assessed as increase in cell viability at 64 uM incubated for 24 hrs by MTT assay relative to control; format: cell-based; settings: raw264.7, 24 h
Summary of the method: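 RAW264.7 macrophages were grown in DMEM with 10% FBS, 2 mM glutamine and penicillin/streptomycin at 37 °C in 5% CO2. Cells seeded at 1.0-2.0 × 10^4 per well and treated with peptide (final 0.25-64 µM) for 24 h at 37 °C. MTT at 0.5 mg/mL added for 4 h, formazan dissolved in DMSO, read at 570 nm.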

[6] = tested on: Escherichia coli; test: Antibacterial activity against Escherichia coli O157:H7 CICC 21530 assessed as bacterial growth inhibition incubated for 18 to 24 hrs in presence of 4 mM FeCl3 by microtiter broth dilution method (reference value: 0.85 to > 71.5 uM); format: functional; settings: time 18-24 hrs
[7] = tested on: Staphylococcus aureus; test: Bactericidal activity against Staphylococcus aureus ATCC 29213 assessed as bacterial killing at 1 times MIC by time kill assay; format: functional, organism-based; settings: time 1085.0 min, TDE = time-dependent effect
Summary of the method: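 Log-phase S. aureus 29213 exposed to peptide at 1 × MIC in 10 mM PBS pH 7.4 at 37 °C for 0-90 min. Aliquots taken at fixed intervals, diluted and plated on nutrient agar, and colonies counted after 18 h at 37 °C. Average of three independent assays.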

[8] = tested on: Escherichia coli; test: Antibacterial activity against Escherichia coli ATCC 25922 assessed as bacterial growth inhibition incubated for 18 to 24 hrs by microtiter broth dilution method; format: functional; settings: time 18-24 hrs
Summary of the method: (§2)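 Log-phase cells (grown overnight at 37 °C, subcultured in MHB) diluted to 10^5 CFU/mL in MHB and mixed 1:1 with serial peptide dilutions prepared in 0.01% acetic acid/0.2% BSA. Incubated 37 °C for 18-24 h. MIC is the lowest concentration giving no growth by OD492. Reported as the average of 3-5 independent experiments.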

[9] = tested on: Cell membrane; test: Induction of outer membrane permeabilization in Escherichia coli O157:H7 CICC 21530 assessed as increase in fluorescence intensity by NPN-dye based fluorescence assay; format: subcellular; settings: dose 0.625-7.5 µM
[10] = tested on: Cell membrane; test: Induction of inner membrane permeabilization in Escherichia coli O157:H7 CICC 21530 assessed as cytoplasmic beta-galactosidase release at 1 times MIC using ONPG as substrate by […]; format: subcellular
[11] = tested on: Staphylococcus aureus; test: Antibacterial activity against Staphylococcus aureus ATCC 29213 assessed as bacterial growth inhibition incubated for 18 to 24 hrs in presence of 6 mM NH4Cl by microtiter broth dilution method (reference value: 0.43 to > 71.5 uM); format: functional; settings: time 18-24 hrs
[12] = tested on: Staphylococcus aureus; test: Antibacterial activity against Staphylococcus aureus ATCC 29213 assessed as bacterial growth inhibition incubated for 18 to 24 hrs in presence of 1 mM MgCl2 by microtiter broth dilution method (reference value: 0.43 to > 71.5 uM); format: functional; settings: time 18-24 hrs
[13] = tested on: Salmonella paratyphi; test: Antibacterial activity against Salmonella paratyphi C CICC 21512 assessed as bacterial growth inhibition incubated for 18 to 24 hrs by microtiter broth dilution method; format: functional; settings: Salmonella enterica, time 18-24 hrs
Summary of the method: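 Log-phase bacteria grown at 37 °C in MHB, diluted to 10^5 CFU/mL, mixed 1:1 with serial peptide dilutions (peptide diluted in 0.01% acetic acid, 0.2% BSA); 37 °C for 18-24 h. MIC read by OD492 as lowest concentration giving no growth; mean of 3-5 independent experiments.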

[14] = tested on: Staphylococcus aureus; test: Antibacterial activity against Staphylococcus aureus ATCC 29213 assessed as bacterial growth inhibition incubated for 18 to 24 hrs in presence of […] by microtiter broth dilution method (reference value: 0.43 to > 71.5 uM); format: functional; settings: time 18-24 hrs
[15] = tested on: Staphylococcus aureus; test: Antibacterial activity against Staphylococcus aureus ATCC 29213 assessed as bacterial growth inhibition incubated for 18 to 24 hrs in presence of 4.5 mM KCl by microtiter broth dilution method (reference value: 0.43 to > 71.5 uM); format: functional; settings: time 18-24 hrs
[16] = tested on: RAW264.7; test: Antiinflammatory activity against mouse RAW264.7 cells assessed as inhibition of LPS-induced nitric oxide production measured after 24 hrs by Griess reagent based ELISA; format: functional, cell-based; settings: dose 0.5-64 µM
Summary of the method: (§3)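 RAW264.7 cells plated at 1-2 × 10^5 cells/mL and stimulated with 500 ng/mL LPS with or without peptide (0.5-64 µM) for 24 h at 37 °C. Controls were untreated cells and LPS alone. TNF-α in the supernatant measured by ELISA. NO measured by Griess reagent (1% sulfanilamide, 0.1% naphthylethylenediamine, 5% phosphoric acid).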

[17] = tested on: Escherichia coli; test: Antibacterial activity against Escherichia coli ATCC 35150 assessed as bacterial growth inhibition incubated for 18 to 24 hrs by microtiter broth dilution method; format: functional; settings: time 18-24 hrs; summary of the method: as §2
[18] = tested on: Bacillus pumilus; test: Antibacterial activity against Bacillus pumilus CMCC 63202 assessed as bacterial growth inhibition incubated for 18 to 24 hrs by microtiter broth dilution method; format: functional; settings: time 18-24 hrs; summary of the method: as §2
[19] = tested on: HepG2; test: Cytotoxicity against human HepG2 cells assessed as reduction in cell viability incubated for 24 hrs by MTT assay; format: functional, cell-based
Summary of the method: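 HepG2 survival measured by MTT assay over a peptide range of 0.25-64 µM.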

[20] = tested on: RAW264.7; test: Antiinflammatory activity against mouse RAW264.7 cells assessed as inhibition of LPS-induced TNF-alpha production at 0.5 to 64 uM measured after 24 hrs by […] ELISA; format: functional, cell-based; settings: dose 0.5-64 µM; summary of the method: as §3
[21] = tested on: Pseudomonas fluorescens; test: Antibacterial activity against Pseudomonas fluorescens CICC 21620 assessed as bacterial growth inhibition incubated for 18 to 24 hrs by microtiter broth dilution method; format: functional; settings: time 18-24 hrs; summary of the method: as §2
[22] = tested on: Staphylococcus aureus; test: Antibacterial activity against Staphylococcus aureus GIM 1.160 assessed as bacterial growth inhibition incubated for 18 to 24 hrs by microtiter broth dilution method; format: functional; settings: time 18-24 hrs; summary of the method: as §2

Substance: H-WGRAFSAGVHRLARGGRG-NH2
- Activity [1]: Non-Toxic
- MHC10 [2]: > 67.01 µM
- MIC [3]: 4.19 µM
- selectivity ratio [4]: 1.26
- Activity [5]: 87.22%
- MIC [6]: > 67 µM
- Activity [7]: Tde
- MIC [8]: > 67 µM
- Activity [9]: Dose-dependent effect
- Activity [10]: inactive
- MIC [11]: > 67 µM
- MIC [12]: > 67 µM
- MIC [13]: > 67 µM
- MIC [14]: > 67 µM
- MIC [15]: > 67 µM
- Activity [16]: Dose-dependent effect
- MIC [17]: > 67 µM
- MIC [18]: > 67 µM
- Activity [19]: Dose-dependent effect
- Activity [20]: Active
- MIC [21]: > 67 µM
- MIC [22]: > 67 µM

Substance: H-WGRAFSRGVRRLARGGRG-NH2
- Activity [1]: Non-Toxic
- MHC10 [2]: > 63.54 µM
- MIC [3]: 3.97 µM
- selectivity ratio [4]: 2.16
- Activity [5]: 85.48%
- MIC [6]: > 63.5 µM
- Activity [7]: Tde
- MIC [8]: 31.8 µM
- Activity [9]: Dose-dependent effect
- Activity [10]: inactive
- MIC [11]: > 63.5 µM
- MIC [12]: > 63.5 µM
- MIC [13]: 15.9 µM
- MIC [14]: > 63.5 µM
- MIC [15]: > 63.5 µM
- Activity [16]: Dose-dependent effect
- MIC [17]: 31.8 µM
- MIC [18]: > 63.5 µM
- Activity [19]: Dose-dependent effect
- Activity [20]: Active
- MIC [21]: > 63.5 µM
- MIC [22]: 15.9 µM

Substance: H-WGEAFSAGVHRLANGGNG-NH2
- Activity [1]: Non-Toxic
- MHC10 [2]: > 71.15 µM
- MIC [3]: > 71.2 µM
- selectivity ratio [4]: 1
- Activity [5]: 73.62%
- MIC [6]: > 71.2 µM
- Activity [7]: Tde
- MIC [8]: > 71.2 µM
- Activity [10]: inactive
- MIC [11]: > 71.2 µM
- MIC [12]: > 71.2 µM
- MIC [13]: > 71.2 µM
- MIC [14]: > 71.2 µM
- MIC [15]: > 71.2 µM
- Activity [16]: Dose-dependent effect
- MIC [17]: > 71.2 µM
- MIC [18]: > 71.2 µM
- Activity [19]: Dose-dependent effect
- Activity [20]: Active
- MIC [21]: > 71.2 µM
- MIC [22]: > 71.2 µM

Substance: H-WLRAFRRLVRRLARGLRR-NH2
- Activity [1]: Non-Toxic
- MHC10 [2]: 27.22 µM
- MIC [3]: 0.85 µM
- selectivity ratio [4]: 59.1
- Activity [5]: 40.73%
- MIC [6]: 6.81 µM
- Activity [7]: Tde
- MIC [8]: 1.7 µM
- Activity [9]: Dose-dependent effect
- Activity [10]: Active
- MIC [11]: 0.43 µM
- MIC [12]: 0.21 µM
- MIC [13]: 0.43 µM
- MIC [14]: 55 µM
- MIC [15]: 0.21 µM
- Activity [16]: Dose-dependent effect
- MIC [17]: 1.7 µM
- MIC [18]: 0.85 µM
- Activity [19]: Dose-dependent effect
- IC50 ([19]; HepG2, 24 h): 32 µM
- Activity [20]: Active
- MIC [21]: 0.43 µM
- MIC [22]: 0.43 µM

Substance: H-WGRAFRRGVRRLARGGRR-NH2
- Activity [1]: Non-Toxic
- MHC10 [2]: > 58.64 µM
- MIC [3]: 3.67 µM
- selectivity ratio [4]: 8
- Activity [5]: 74.8%
- MIC [6]: > 58.6 µM
- Activity [7]: Tde
- MIC [8]: 14.7 µM
- Activity [9]: Dose-dependent effect
- Activity [10]: inactive
- MIC [11]: 7.33 µM
- MIC [12]: 3.67 µM
- MIC [13]: 7.33 µM
- MIC [14]: > 58.6 µM
- MIC [15]: 7.33 µM
- Activity [16]: Dose-dependent effect
- MIC [17]: 29.3 µM
- MIC [18]: > 58.6 µM
- Activity [19]: Dose-dependent effect
- Activity [20]: Active
- MIC [21]: 29.3 µM
- MIC [22]: 7.33 µM

Substance: H-WGRAFSAGVHRLANGGNG-NH2
- Activity [1]: Non-Toxic
- MHC10 [2]: > 70.09 µM
- MIC [3]: > 70.1 µM
- selectivity ratio [4]: 1.08
- Activity [5]: 77.58%
- MIC [6]: > 70.1 µM
- Activity [7]: Tde
- MIC [8]: > 70.1 µM
- Activity [9]: Dose-dependent effect
- Activity [10]: inactive
- MIC [11]: > 70.1 µM
- MIC [12]: > 70.1 µM
- MIC [13]: > 70.1 µM
- MIC [14]: > 70.1 µM
- MIC [15]: > 70.1 µM
- Activity [16]: Dose-dependent effect
- MIC [17]: > 70.1 µM
- MIC [18]: > 70.1 µM
- Activity [19]: Dose-dependent effect
- Activity [20]: Active
- MIC [21]: > 70.1 µM
- MIC [22]: 70.1 µM

Reference: ChEMBL document CHEMBL4765236, “Insights into the Antimicrobial Activity and Cytotoxicity of Engineered α-Helical Peptide Amphiphiles” (J Med Chem, 2016)
